Tests used:
[1] = system: Human alphaherpesvirus 1; assay: Antiviral activity against HSV1 E377 infected in HFF after 3 days by plaque reduction assay; assay type: functional, organism-based; conditions: Human alphaherpesvirus 1, E377, 72 h
Outline: (§1)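 Confluent HFF monolayers (passage <10) were infected in triplicate wells at 20–30 plaques per well, with 1 h adsorption and rocking every 15 min. Six serial dilutions (top 100 μM) were made in MEM with 2% FBS and pooled human immunoglobulin. Cells were incubated 3 days and stained with crystal violet. Plaques were counted, and EC50 was interpolated from plaque reduction.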

[2] = system: Human betaherpesvirus 5; assay: Antiviral activity against human cytomegalovirus AD169 infected in HFF after 8 to 10 days by plaque reduction assay; assay type: functional, organism-based; conditions: Human betaherpesvirus 5, AD169
Outline: (§2)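 Plaque reduction on confluent HFF monolayers in triplicate wells: 1 h adsorption, then six serial compound dilutions (top 100 μM) in MEM with 2% FBS, no immunoglobulin. Incubation was 8 days for HCMV and 10 days for VZV. Plaques were stained with 0.017% neutral red in PBS and counted microscopically. EC50 was interpolated at 50% plaque reduction.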

[3] = system: Human alphaherpesvirus 3; assay: Antiviral activity against VZV Ellan infected in HFF after 8 to 10 days by plaque reduction assay; assay type: functional, organism-based; conditions: Human alphaherpesvirus 3, Ellan; outline: as §2
[4] = system: Human gammaherpesvirus 8; assay: Antiviral activity against Human herpesvirus 8 infected in human BCBL1 cells assessed as inhibition of viral replication after 7 days; assay type: functional, organism-based; conditions: Human gammaherpesvirus 8, BCBL1, 168 h
Outline: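 BCBL1 cells in RPMI 1640 with 10% FBS, compound diluted in triplicate wells with a top concentration of 100 μM. Lytic infection was induced with phorbol 12-myristate 13-acetate at 100 ng/ml final. After 7 days at 37°C in humidified CO2, viral DNA in total DNA was measured by TaqMan qPCR. EC50 was taken as 50% reduction of viral DNA.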

[5] = Cytotoxicity against human Akata cells after 3 days by MTS assay; assay type: cell-based
Outline: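 Akata cells were plated as for the EBV assay but not induced with anti-IgG. Viability was read at the same time as the antiviral endpoint: MTS was added, plates incubated 4 h at 37°C, and formazan absorbance read at 490 nm. Medium-only control wells were included. CC50 was the concentration reducing viable cells by 50%.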

[6] = Cytotoxicity against human HSB2 cells after 3 days by MTS assay; assay type: cell-based, CCRF-HSB-2
[7] = Cytotoxicity against human BCBL1 cells after 3 days by MTS assay; assay type: cell-based
[8] = Selectivity index, ratio of CC50 for HFF to EC50 for […] infected in HFF
[9] = Selectivity index, ratio of CC50 for HFF to EC50 for VZV Ellan infected in HFF
[10] = Selectivity index, ratio of CC50 for human HSB2 cells to EC50 for Human herpesvirus 6 GS infected in human HSB2 cells; assay type: toxicity, cell-based; conditions: read-out: Ratio CC50/EC50
[11] = Selectivity index, ratio of CC50 for human BCBL1 cells to EC50 for Human herpesvirus 8 infected in human BCBL1 cells; assay type: toxicity, cell-based; conditions: read-out: Ratio CC50/EC50
[12] = system: Human alphaherpesvirus 1; assay: Antiviral activity against HSV1 PAA5 harboring polymerase R842S mutant gene infected in HFF after 3 days by plaque reduction assay; assay type: functional, organism-based; conditions: Human alphaherpesvirus 1, PAA5, 72 h; outline: as §1
[13] = system: Human alphaherpesvirus 2; assay: Antiviral activity against HSV2 12247 harboring TK C337Y mutant gene infected in HFF after 3 days by plaque reduction assay; assay type: functional, organism-based; conditions: Human alphaherpesvirus 2, 12247, 72 h; outline: as §1
[14] = system: Human alphaherpesvirus 2; assay: Antiviral activity against HSV2 13077 harboring TK R223H mutant gene infected in HFF after 3 days by plaque reduction assay; assay type: functional, organism-based; conditions: Human alphaherpesvirus 2, 13077, 72 h; outline: as §1
[15] = system: Human alphaherpesvirus 2; assay: Antiviral activity against HSV2 11680 harboring TK R223H mutant gene infected in HFF after 3 days by plaque reduction assay; assay type: functional, organism-based; conditions: Human alphaherpesvirus 2, 11680, 72 h; outline: as §1
[16] = system: Human betaherpesvirus 5; assay: Antiviral activity against human cytomegalovirus RC314 harboring UL97 K355M mutant gene infected in HFF after 8 to 10 days by plaque reduction assay; assay type: functional, organism-based; conditions: Human betaherpesvirus 5, RC314
Outline: (§3)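 Plaque reduction in confluent HFF with six serial dilutions (top 100 μM) and no immunoglobulin added. Virus was adsorbed 1 h on triplicate wells. Cells were incubated 8 days, stained with 0.017% neutral red in PBS, and plaques counted. EC50 is the concentration reducing plaque number by 50%.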

[17] = system: Human betaherpesvirus 5; assay: Antiviral activity against human cytomegalovirus 759D100 harboring deletion mutation in UL97 gene and UL54 A987G mutant gene infected in HFF after 8 to 10 days by plaque reduction assay; assay type: functional, organism-based; conditions: Human betaherpesvirus 5, 759D100; outline: as §3
[18] = system: Human betaherpesvirus 5; assay: Antiviral activity against human cytomegalovirus VR4955 harboring UL54 T700A mutant gene infected in HFF after 8 to 10 days by plaque reduction assay; assay type: functional, organism-based; conditions: Human betaherpesvirus 5, VR4955; outline: as §3
[19] = system: Human alphaherpesvirus 2; assay: Antiviral activity against HSV2 infected in BALB/c mouse assessed as virus-induced mortality rate at 30 mg/kg, po BID administered 24 hrs post infection; assay type: functional
[20] = system: Human alphaherpesvirus 2; assay: Antiviral activity against HSV2 infected in BALB/c mouse assessed mean time to virus-induced death at 10 mg/kg, po BID administered 24 hrs post infection; assay type: functional
[21] = system: Human alphaherpesvirus 2; assay: Antiviral activity against HSV2 infected in BALB/c mouse assessed as virus-induced mortality rate at […], po BID administered 24 hrs post infection; assay type: functional
[22] = system: Human alphaherpesvirus 2; assay: Antiviral activity against HSV2 infected in BALB/c mouse assessed as virus-induced mortality rate at 10 mg/kg, po BID administered 48 hrs post infection; assay type: functional
[23] = system: Human alphaherpesvirus 2; assay: Antiviral activity against HSV2 infected in BALB/c mouse assessed as virus-induced mortality rate at […], po BID administered 48 hrs post infection; assay type: functional
[24] = system: Human alphaherpesvirus 2; assay: Antiviral activity against HSV2 infected in BALB/c mouse assessed mean time to virus-induced death at 30 mg/kg, po BID administered 48 hrs post infection; assay type: functional
[25] = system: Human alphaherpesvirus 2; assay: Antiviral activity against HSV2 infected in BALB/c mouse assessed mean time to virus-induced death at 10 mg/kg, po BID administered 48 hrs post infection; assay type: functional
[26] = system: Human alphaherpesvirus 2; assay: Antiviral activity against HSV2 infected in BALB/c mouse assessed mean time to virus-induced death at […], po BID administered 72 hrs post infection; assay type: functional

O=c1[nH]c(=O)n([C@H]2C[C@H](O)[C@@H](CO)S2)cc1I
EC50 [1]: 1.2 µM | EC50 [2]: 5.85 µM | EC50 [3]: 2 µM | EC50 [4]: > 4 µM | CC50 at 72 h [5]: 0.68 µM | CC50 at 72 h [6]: > 100 µM | CC50 at 72 h [7]: 14 µM | Ratio CC50/EC50 [8]: > 1250 | Ratio CC50/EC50 [9]: 35 | selectivity ratio [10]: 1 | selectivity ratio [11]: < 3.6 | EC50 [12]: 28 µM | EC50 [13]: > 444 µM | EC50 [14]: > 343 µM | EC50 [15]: 246 µM | EC50 [16]: 6.5 µM | EC50 [17]: 14 µM | EC50 [18]: 8 µM | Activity [19]: 100% | Time [20]: 9.8 days | Activity [21]: 100% | Activity [22]: 73% | Activity [23]: 93% | Time [24]: 12.8 days | Time [25]: 10.4 days | Time [26]: 10 days

— ChEMBL document CHEMBL1649277, “Inhibition of herpesvirus replication by 5-substituted 4'-thiopyrimidine nucleosides” (Antimicrob Agents Chemother, 2009)
